# According to publication PMC3880025 (ACS nano, 2013):
# Legend:
# cultured cells = conditions: preliminary screening of QD cellular delivery; cited from earlier work
# A549 cells = assay: Cellular viability after exposure to QD-peptide conjugates; assay type: cell-based, human; conditions: exposure to 100 nM of 75 peptide/QD
# HEK 293 cells = assay: as above; assay type: cell-based, human; conditions: exposure to 100 nM of 75 peptide/QD
# COS-1 cells [1] = assay: Semi-quantitative imaging assay of QD uptake and endosomal escape; assay type: cell-based, African Green Monkey
# COS-1 cells [2] = assay: Cellular viability after exposure to QD-peptide conjugates; assay type: cell-based, African Green Monkey
# PC12 cells = assay: as above; assay type: cell-based, rat; conditions: exposure to 100 nM of 75 peptide/QD
# [3] = system: Primary human dermal fibroblasts; assay: Semi-quantitative imaging assay of QD uptake and endosomal escape; assay type: cell-based
# Outline: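 Peptides were self-assembled onto 550 nm CdSe/ZnS QDs in DMEM with 25 mM HEPES at 25°C for 20–30 min (QDs typically 80–150 nM final). Cells on fibronectin-coated coverglass were exposed for 2 h at 37°C with Tf-Cy5 (50 µg/mL) to mark endosomes, then washed, cultured 48 h, fixed in 3.7% paraformaldehyde and DAPI-stained. Individual cells were imaged and classed for QD uptake (none/low/moderate/high) and endosomal escape.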
# [4] = system: Primary human dermal fibroblasts; assay: Cellular viability after exposure to QD-peptide conjugates; assay type: cell-based; conditions: exposure to 100 nM of 75 peptide/QD
# Hela cells = assay: as above; assay type: cell-based, human; conditions: exposure to 100 nM of 75 peptide/QD
substance,measurement,setting,value
WG•(Dap^Pal)•VKIKK•P9•GG•H6 [JB577],Time after delivery at which cytosolic release peaked,cultured cells,~ 48 h
same,Time of endocytic uptake of QDs,cultured cells,1 to 2 h
same,Cellular viability (%),A549 cells,96 ±3%
same,Cellular viability (%),HEK 293 cells,87 ±5%
same,% Escape in cells with uptake,"COS-1 cells [1]; 100 nM 550 nm QDs, 75 peptides/QD, 2 h incubation, 48 h culture",~ 77%
same,"Endosomal escape / intracellular localization of QDs, result in words","COS-1 cells [1]; QD-peptide conjugates, SAR comparison with JB577",well-dispersed throughout the cytosol
same,Overall uptake/escape: QD uptake class,"COS-1 cells [1]; first word of the cell, 100 nM QDs, 75 peptides/QD, 48 h culture",high/high (high (>60% uptake))
same,"Cellular viability, continuous 48 h exposure, peptide alone",COS-1 cells [2]; continuous 48 h exposure to peptide alone,87±7%
same,"Cellular viability, continuous 48 h exposure, QD conjugates",COS-1 cells [2]; continuous 48 h exposure to peptide-QD conjugates,97±6%
same,Cellular viability (%),COS-1 cells [2]; exposure to 100 nM of 75 peptide/QD,98 ±4%
same,Cellular viability (%),PC12 cells,97 ±10%
same,Overall uptake/escape: QD uptake class,[3]; first word of the cell,high (high (>60% uptake))
same,Overall uptake/escape: endosomal escape class,[3]; second word of the cell,moderate (moderate (30–70%))
same,Cellular viability (%),[4],92 ±6%
same,Cellular viability (%),Hela cells,98 ±1%
